Measured values as given in ChEMBL document CHEMBL1139206, “Evaluation of nitrate-substituted pseudocholine esters of aspirin as potential nitro-aspirins” (Bioorg Med Chem Lett, 2007).

Assays:
Plasma = experiment: Stability in human plasma assessed as aspirin production at pH 7.4; format: ADME, cell-free
Method in brief: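 Test ester incubated in dilute (10%) buffered human plasma, pH 7.4, 37 °C. Products (parent ester, deacetylated salicylate ester, aspirin, salicylic acid) were followed over time by RP-HPLC with PDA detection; salicylate esters read at 296 nm. Disappearance fitted to pseudo-first-order kinetics, half-life = 0.693/k_obs. Aspirin yield expressed on a molar basis.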

Homo sapiens = species on record: Homo sapiens; experiment: Stability in human plasma assessed as hydrolysis half life

Activity (Plasma) [%] | half-life (Homo sapiens) [min] | SMILES
< 0.5 | 0.35 | CC(=O)Oc1ccccc1C(=O)OCCN(C)CCO[N+](=O)[O-]
< 0.5 | 6.12 | CC(=O)Oc1ccccc1C(=O)OCC(=O)N(CCO[N+](=O)[O-])CC[N+](=O)[O-]
9.2 | 0.65 | CCCN(CCOC(=O)c1ccccc1OC(C)=O)CCO[N+](=O)[O-]
< 0.5 | 1.6 | CC(=O)Oc1ccccc1C(=O)OCCO[N+](=O)[O-]
< 0.5 | 1.12 | CC(=O)Oc1ccccc1C(=O)OCCN(CCO[N+](=O)[O-])CCO[N+](=O)[O-]
< 0.5 | 1.05 | CCN(CCOC(=O)c1ccccc1OC(C)=O)CCO[N+](=O)[O-]

Further lines, the molecule ahead of its results:

SMILES | Activity (Plasma) [%] | half-life (Homo sapiens) [min]
CCN(CCO[N+](=O)[O-])C(=O)COC(=O)c1ccccc1OC(C)=O | < 0.5 | 1.03
CC(=O)Oc1ccccc1C(=O)OCCCO[N+](=O)[O-] | < 0.5 | 2.23
CCCN(CCO[N+](=O)[O-])C(=O)COC(=O)c1ccccc1OC(C)=O | < 0.5 | 1.15
CC(=O)Oc1ccccc1C(=O)OCC(=O)N(C)CCO[N+](=O)[O-] | < 0.5 | 1.17
CC(=O)Oc1ccccc1C(=O)OC(C)CO[N+](=O)[O-] (configuration not stated) | < 0.5 | 1.47
